Columns and labels:
[1] = target: T1, Sodium-dependent dopamine transporter (Rattus norvegicus, UniProt P23977); assay: Binding affinity at the Dopamine transporter in rat striata by inhibition of 0.5 nM [3H]WIN-35428 binding
[2] = target: T2, Norepinephrine transporter (Rattus norvegicus, UniProt Q9WTR4); assay: Binding affinity at the Norepinephrine transporter in rat frontal cortex by inhibition of 0.5 nM [3H]nisoxetine binding; format: tissue-based
[3] = target: T3, Sodium-dependent serotonin transporter (Rattus norvegicus, UniProt P31652); assay: Binding affinity at the Serotonin transporter in rat midbrain by inhibition of 0.5 nM [3H]-paroxetine binding; format: tissue-based
[4] = target: Monoamine transporters; Norepininephrine & dopamine (Rattus norvegicus) (UniProt P23977+Q9WTR4); assay: Ratio of IC50 value against NE to that of DA transporters; format: protein assay
Summary of the method: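 Competition binding against 0.5 nM [3H]WIN 35,428 (DA transporter) or 0.5 nM [3H]nisoxetine (NE transporter). The IC50 is the mean ± standard error of three or four experiments, each run in triplicate. Selectivity ratios are NE/DA or 5-HT/DA quotients of the IC50 values.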

[5] = target: T4, Monoamine transporters; serotonin & dopamine (Rattus norvegicus) (UniProt P31652+P23977); assay: Ratio of IC50 value against 5-HT to that of DA transporters; format: protein assay
[6] = target: T1, Sodium-dependent dopamine transporter; assay: Inhibition of [3H]DA uptake by rat striatal dopamine transporter
Summary of the method: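 Rat striatal crude synaptosomes were prepared from male Sprague–Dawley rats by 0.32 M sucrose homogenisation and centrifugation at 800g then 2000g. Each tube held 1.5 mg tissue, 0.5 nM [3H]dopamine and 10 μM pargyline in Krebs phosphate buffer, pH 7.4, with dextrose and ascorbate. Incubation was 3 min at 30 °C, followed by filtration and scintillation counting. Nonspecific uptake was defined with 1 μM mazindol. Three or four experiments were run in triplicate, and Ki was derived by Cheng–Prusoff.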

[7] = target: T3, Sodium-dependent serotonin transporter; assay: Inhibition of [3H]- 5-HT uptake in Serotonin transporter using serotonin uptake assay in rat midbrain tissue; format: tissue-based
Summary of the method: (§1)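 Rat midbrain synaptosomes were used at 1 mg/mL tissue with 5 nM final [3H]serotonin and 10 μM pargyline in Krebs phosphate buffer, pH 7.4. Incubation was 3 min at 30 °C, followed by filtration and scintillation counting. Nonspecific uptake was defined with 1 μM citalopram. Three or four experiments were run in triplicate, and Ki was derived by Cheng–Prusoff.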

[8] = target: T2, Norepinephrine transporter; assay: Inhibition of [3H]NE uptake by rat frontal cortex Norepinephrine transporter; format: tissue-based
Summary of the method: as §1, with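 “Rat frontal cortex” for “Rat midbrain”, “at 10” for “at 1”, “final [3H]norepinephrine” for “final [3H]serotonin”, “μM desipramine.” for “μM citalopram.”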

[9] = target: T3, Sodium-dependent serotonin transporter; assay: Ratio of Ki value towards Serotonin transporter to that of dopamine transporter
Summary of the method: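 Rat [3H]uptake into crude synaptosomes in modified Krebs phosphate buffer, pH 7.4, with dextrose, ascorbic acid and 10 μM pargyline, 3 min at 30 °C, filtered and scintillation counted. DA: male Sprague–Dawley striatum, 0.5 nM [3H]dopamine, 1 μM mazindol nonspecific. 5-HT: midbrain, 5 nM [3H]serotonin, 1 μM citalopram nonspecific. Ki by Cheng–Prusoff; 5-HT Ki/DA Ki; 3–4 experiments in triplicate.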

[10] = target: T4, Monoamine transporters; serotonin & dopamine (Rattus norvegicus); assay: Ratio of IC50 value against Serotonin transporter to that of dopamine transporter; format: protein assay

T3 sequence (P31652 whole entry): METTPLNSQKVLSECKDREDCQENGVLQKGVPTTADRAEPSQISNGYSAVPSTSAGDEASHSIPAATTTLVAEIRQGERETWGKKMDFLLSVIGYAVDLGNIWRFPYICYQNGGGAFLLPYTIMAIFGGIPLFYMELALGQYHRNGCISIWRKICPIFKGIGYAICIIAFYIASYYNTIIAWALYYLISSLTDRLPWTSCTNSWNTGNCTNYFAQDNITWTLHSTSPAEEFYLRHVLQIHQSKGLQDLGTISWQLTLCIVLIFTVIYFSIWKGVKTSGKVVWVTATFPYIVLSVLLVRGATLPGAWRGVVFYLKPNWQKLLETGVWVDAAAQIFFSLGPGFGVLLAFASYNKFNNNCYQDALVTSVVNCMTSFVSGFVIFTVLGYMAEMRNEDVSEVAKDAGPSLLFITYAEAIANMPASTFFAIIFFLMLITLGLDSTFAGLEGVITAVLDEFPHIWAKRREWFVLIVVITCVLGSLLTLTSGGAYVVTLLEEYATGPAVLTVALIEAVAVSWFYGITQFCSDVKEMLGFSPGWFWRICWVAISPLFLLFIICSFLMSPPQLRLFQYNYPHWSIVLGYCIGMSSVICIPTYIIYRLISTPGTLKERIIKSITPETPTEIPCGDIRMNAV
T1 sequence (P23977 whole entry): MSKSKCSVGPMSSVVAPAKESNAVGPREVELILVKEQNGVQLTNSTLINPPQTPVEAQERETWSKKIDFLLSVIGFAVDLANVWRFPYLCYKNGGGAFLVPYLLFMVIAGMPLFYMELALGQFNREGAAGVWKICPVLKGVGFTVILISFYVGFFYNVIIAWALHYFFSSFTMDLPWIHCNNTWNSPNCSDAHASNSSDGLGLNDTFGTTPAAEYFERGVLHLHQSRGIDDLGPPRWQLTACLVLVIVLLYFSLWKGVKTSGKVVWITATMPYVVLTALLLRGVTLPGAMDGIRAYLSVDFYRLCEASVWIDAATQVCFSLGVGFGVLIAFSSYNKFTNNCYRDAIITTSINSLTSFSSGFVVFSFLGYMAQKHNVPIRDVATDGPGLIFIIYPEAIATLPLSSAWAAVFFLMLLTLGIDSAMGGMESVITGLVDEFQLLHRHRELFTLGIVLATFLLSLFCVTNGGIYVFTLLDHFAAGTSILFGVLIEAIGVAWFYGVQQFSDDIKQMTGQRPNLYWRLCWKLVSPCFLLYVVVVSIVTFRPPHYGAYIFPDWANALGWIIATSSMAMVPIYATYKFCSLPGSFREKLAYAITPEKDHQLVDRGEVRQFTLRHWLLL
T4 sequence (P23977 whole entry, looked up): as the sequence (P23977 whole entry) above
T4 sequence (P31652 whole entry, looked up): as the sequence (P31652 whole entry) above
T2 sequence (Q9WTR4 whole entry): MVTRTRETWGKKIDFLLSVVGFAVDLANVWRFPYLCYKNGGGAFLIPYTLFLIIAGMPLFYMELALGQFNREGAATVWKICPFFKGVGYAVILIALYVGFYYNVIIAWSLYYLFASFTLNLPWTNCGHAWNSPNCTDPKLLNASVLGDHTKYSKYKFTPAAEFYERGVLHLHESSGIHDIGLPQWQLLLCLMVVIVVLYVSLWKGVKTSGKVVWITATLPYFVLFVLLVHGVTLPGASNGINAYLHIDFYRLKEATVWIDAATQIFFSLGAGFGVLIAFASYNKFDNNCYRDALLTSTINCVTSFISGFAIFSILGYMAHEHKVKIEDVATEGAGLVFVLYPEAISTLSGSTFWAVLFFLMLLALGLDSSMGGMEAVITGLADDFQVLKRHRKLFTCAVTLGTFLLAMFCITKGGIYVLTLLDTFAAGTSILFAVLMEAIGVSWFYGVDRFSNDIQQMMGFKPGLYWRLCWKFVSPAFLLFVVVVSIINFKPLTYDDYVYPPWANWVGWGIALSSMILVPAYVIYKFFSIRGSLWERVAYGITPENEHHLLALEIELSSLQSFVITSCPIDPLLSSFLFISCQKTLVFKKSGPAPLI

Compound | IC50 [1] | IC50 [2] | IC50 [3] | Ratio [4] | Ratio [5] | Ki [6] | Ki [7] | Ki [8] | Ki [9] | Ratio [10]
Cc1ccc(C2CC3CCC(C2C(N)=O)N3C)cc1 (configuration not stated) | 41.8 nM | 4400 nM | 6370 nM | 105 | 152 | – | – | – | – | –
CN1C2CCC1C(C(=O)OC/C=C/c1ccccc1)C(OC(=O)c1ccccc1)C2 (configuration not stated) | 371 nM | 68900 nM | 368 nM | 186 | 1 | – | – | – | – | –
CN1C2CCC1C(C(=O)OC1CC1)C(c1ccc(I)cc1)C2 (configuration not stated) | 0.61 nM | 102 nM | – | 167 | 25 | – | – | – | – | –
COC(=O)C1C(c2ccc(Cl)cc2)CC2CCC1N2C (configuration not stated) | – | – | – | – | – | 3.68 nM | 5 nM | – | – | –
CC(C)OC(=O)C1C(c2ccc(I)cc2)CC2CCC1N2C (configuration not stated) | 0.43 nM | 285 nM | 66.8 nM | 662 | 155 | 2.79 nM | – | 41.2 nM | 12.5 nM | –
CN1C2CCC1C(C(=O)Oc1ccccc1)C(c1ccc(Cl)cc1)C2 (configuration not stated) | – | – | – | 1490 | – | 5.25 nM | 391 nM | 242 nM | – | 1180
Cc1ccc(C2CC3CCC(C2C(=O)Oc2ccccc2)N3C)cc1 (configuration not stated) | 3.26 nM | 5830 nM | – | 1790 | – | 9.13 nM | 1540 nM | 278 nM | – | 7410
CN1C2CCC1C(C(N)=O)C(OC(=O)c1ccccc1)C2 (configuration not stated) | 753 nM | 3980 nM | 13700 nM | 5.3 | 18 | – | – | – | – | –
CNC(=O)C1C(OC(=O)c2ccccc2)CC2CCC1N2C (configuration not stated) | 2420 nM | 4210 nM | 44800 nM | 1.7 | 18 | – | – | – | – | –
CN1C2CCC1C(C(=O)NCO)C(c1ccc(Cl)cc1)C2 (configuration not stated) | 2.05 nM | 144 nM | – | 47 | 48 | – | – | – | – | –
COC(=O)[C@H]1[C@@H](c2ccc(F)cc2)C[C@H]2CC[C@H]1N2C | – | – | 692 nM | – | – | – | 101 nM | 38.6 nM | – | –
COC(=O)C1C(c2ccc(I)cc2)CC2CCC1N2C (configuration not stated) | 1.26 nM | 36 nM | – | 29 | – | 1.96 nM | 1.74 nM | 7.51 nM | – | 3.3
CC(C)OC(=O)C1C(c2ccc(Cl)cc2)CC2CCC1N2C (configuration not stated) | 1.4 nM | 778 nM | – | 556 | – | 6.04 nM | 129 nM | 250 nM | – | 1000
CN1C2CCC1C(C(N)=O)C(c1ccc(Cl)cc1)C2 (configuration not stated) | 11.5 nM | 4270 nM | 1620 nM | 371 | 141 | – | – | – | – | –
Cc1ccc(C2CC3CCC(C2C(=O)OC(C)C)N3C)cc1 (configuration not stated) | 6.45 nM | 1930 nM | – | 299 | 944 | 15.3 nM | – | 73.4 nM | – | 59.9
CN1C2CCC1C(C(=O)Oc1ccccc1)C(c1ccc(I)cc1)C2 (configuration not stated) | 1.5 nM | 3790 nM | 184 nM | 2580 | – | 6.85 nM | 51.6 nM | 32.7 nM | – | 123
